SF-1 act = activates the human nuclear receptor SF-1; Q13285; CHO-K1 Gal4-SF-1 LBD luciferase reporter; % increase over DMSO SF-1-specific signal; activation, % at 10 µM; 65,000 tested, 1.9% active; AID 522;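 active = activation above the mean activation of all tested compounds plus 3 SD, cut at about 50% in these data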
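Material: Gal4–SF-1 LBD one-hybrid luciferase reporter in CHO-K1 cells | Amount: 4,000 cells per well | Compound dosing: 10 µM single point, 1% DMSO | Schedule: 20 h compound treatment, 37 °C | Measured by: SteadyLite luciferase luminescence | Evaluation: Percent activation versus DMSO | Control set: DMSO-treated SF-1-transfected cells as negative, DMSO-treated mock-transfected cells lacking SF-1 as background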
D1 allo mod = D1 dopamine receptor (human) allosteric modulation; HEK293 D1, CRE-luciferase, dopamine EC30 potentiation; actives deviate in either direction; B-score at 10 µM; 58,000 tested, 5.9% active; AID 641;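 active = luminescence count or its row- and column-corrected plate score outside the 99.7% band of the plate's sample wells, on either side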
Target sequence (P21728 whole entry, looked up): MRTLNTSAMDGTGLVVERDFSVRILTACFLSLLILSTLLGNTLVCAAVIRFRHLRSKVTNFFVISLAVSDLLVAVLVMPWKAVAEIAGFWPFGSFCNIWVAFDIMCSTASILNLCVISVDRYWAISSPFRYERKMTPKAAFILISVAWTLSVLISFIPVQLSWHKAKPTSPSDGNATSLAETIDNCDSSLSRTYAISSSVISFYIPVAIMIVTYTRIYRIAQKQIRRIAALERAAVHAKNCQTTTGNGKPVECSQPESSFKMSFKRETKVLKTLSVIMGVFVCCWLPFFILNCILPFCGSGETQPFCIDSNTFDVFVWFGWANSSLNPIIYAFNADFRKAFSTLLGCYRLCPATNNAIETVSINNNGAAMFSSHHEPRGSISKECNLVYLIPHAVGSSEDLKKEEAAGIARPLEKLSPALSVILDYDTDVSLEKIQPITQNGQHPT
RORa activator = RORA (human) activation | activation, % at 10 µM | CHO-K1 Gal4-RORA LBD luciferase reporter, luminescence; percent increase over mock-subtracted basal signal | 65,000 tested, 1.5% active;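 active = activation above the mean of all tested compounds plus 3 SD, cut at about 49% in these data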
M1 antagonist = blocks the rat M1 muscarinic receptor response to acetylcholine | 64,000 tested, 3.4% active | CHO-M1 cells, Fluo-4 calcium, ACh EC80 antagonist mode; stronger effect = lower value | AID 628 | P08482 | B-score at 10 µM;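 active = calcium fluorescence response, raw or row-and-column corrected B-score, differing from the plate sample mean either way at a set confidence level, mostly lower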
Htt clearance = mutant huntingtin protein clearance. HeLa Exon1htt(103Q)mCFP, aggregate imaging; zero = plate's median compound well. inhibition, % at 1.5 µM. 47,000 tested, 0.42% active;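 active = inhibition of aggregate fluorescence above about 70%, also judged a hit by eye on the cell image, limit read from the data, passing the limit was not always enough; inconclusive = no rule stated for this call; inactive = not judged a hit on image review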;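 also: cells exposed to compound for three days before fixation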
M1 ag = agonists of M1 muscarinic receptor | CHO-M1 cells, Fluo-4 calcium fluorescence, agonist mode; stronger effect = higher value | B-score at 10 µM | AID 626 | 64,000 tested, 3% active;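 active = fluorescence rise, raw or as B-score row- and column-corrected plate score, outside the 99.7% band of its plate's samples, either direction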
D1 PAM confirm = D1 receptor (human) allosteric modulation, confirmed; HEK293 D1 CRE-luciferase, dopamine EC30 potentiation; stronger effect = higher value; AID 642; 2,200 tested, 88% active; shares compounds with D1 allo mod; luminescence at 10 µM;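 active = luminescence in either of two replicates above the same-plate mean plus 3 SD of the low-dose dopamine control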
D1 no dopamine = D1 (human) signaling in absence of dopamine | shares compounds with D1 allo mod | HEK293 D1 CRE-luciferase, luminescence, no dopamine; stronger effect = higher value | luminescence at 10 µM | 1,900 tested, 0.8% active; in the data active = luminescence above about 3900
Isoprot counter = counter-screen for D1 modulators: isoproterenol response in HEK293 cells. HEK293 D1 CRE-luciferase, isoproterenol EC30 counter-screen. calls only at 10 µM. shares compounds with D1 allo mod. 2,200 tested, 63% active;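 active = luminescence in either replicate above plate mean of wells with a partly effective reference agonist dose plus 3 SD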;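 also: isoproterenol raises cAMP through native beta-adrenoceptor Gs so signal bypasses D1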
A number is an active result; . = inactive; ? = inconclusive; / = not tested or not shown; + = active, no number. A selection: hits, their analogues and other compounds. The true share with any hit is near 11%.

SMILES	SF-1 act	D1 allo mod	RORa activator	M1 antagonist	Htt clearance	M1 ag	D1 PAM confirm	D1 no dopamine	Isoprot counter
Cc1ccc(C2/C(=C(\O)c3c(C)nc4ccccn34)C(=O)C(=O)N2CCCN(C)C)o1 (stereo unspecified)	.	.	.	.	/	.	/	/	/
COc1ccccc1CNC(=O)c1ccc(NS(=O)(=O)c2c(C)noc2C)cc1	.	4.2	.	.	/	.	6660	.	.
O=C(Nc1ccc(Cl)cc1)c1ccc2c(c1)OCO2	.	.	.	.	.	.	/	/	/
CCSc1nsc(SCC)c1C(N)=O	.	.	.	.	?	.	/	/	/
COc1ccccc1N1CCN(c2nc(-c3ccccc3)cc(C(F)(F)F)n2)CC1	.	/	.	.	.	.	/	/	/
C=C(C)CSc1nc2c(cc1C#N)CCC2	.	5.01	.	.	/	.	8952	.	.
O=C(CN1CCCCC1)Nc1ccccc1	/	/	/	/	.	/	/	/	/
CC(C)COc1cc(=O)[nH]c(SCC(C)C)n1	.	18	.	.	.	.	26448	.	+
O=C(NCc1ccccc1F)C1CCCN(C(=O)NC2CCCCC2)C1 (stereo unspecified)	.	.	.	.	.	.	/	/	/
COc1cc2c(cc1OC)C1=C(C#N)CC/C(=N\S(=O)(=O)c3ccccc3)N1CC2	.	8.72	.	.	/	.	18960	/	+
O=C(CCn1c(=S)[nH]c2cc3c(cc2c1=O)OCO3)N1CCN(c2ccccn2)CC1	.	.	.	.	/	.	/	/	/
CCOC(=O)c1ccc(Nc2ncnc3ccc(C)cc23)cc1	/	/	/	/	.	/	/	/	/
COc1nc(N2CCOCC2)nc(-n2cccc2)n1	.	16.7	.	.	.	.	12956	.	+
Cc1cccc(-c2nnc3n2N=C(c2ccccc2Br)CS3)c1	.	8.15	.	.	/	.	17404	.	+
CC(=O)NC1CC2CCCC(C1)N2S(=O)(=O)c1ccccc1 (stereo unspecified)	.	5.5	.	/	/	/	.	.	.
COc1ccc(-c2cc(C(F)F)n3ncc(C(=O)N4CCSCC4)c3n2)cc1	.	5.2	.	.	.	.	8908	.	+
N#CC(C(=O)NCCc1ccccc1)c1nc2ccccc2nc1N1CCOCC1 (stereo unspecified)	.	.	.	.	/	.	/	/	/
CCn1c(N)c(C(=O)NC)sc1=S	.	.	.	.	/	.	/	/	/
CCOc1ccc2nc(NC3=NCN(Cc4ccco4)CN3)nc(C)c2c1	.	.	.	.	/	.	/	/	/
O=C1CCCC(O)=C1C(C#Cc1ccccc1)C1=C(O)CCCC1=O	.	3.6	.	/	/	/	.	.	.
O=C(CNC(=O)c1cccs1)c1ccc(F)cc1	/	/	/	/	.	/	/	/	/
CCOc1ccc(OCC)c(NC(=O)CN2CCN(C(=O)c3ccco3)CC2)c1	.	26.1	.	.	.	.	.	.	.
CCSc1nc2c(c(=O)[nH]c(=O)n2C)n1Cc1ccc(Cl)cc1	.	5.5	.	.	/	.	15452	.	+
CCCSc1nsc(SCCC)c1C(N)=O	.	4.4	.	.	.	.	9628	.	.
N#CCSc1nc2c(sc(=S)n2Cc2ccco2)c(=O)n1-c1ccc(F)cc1	.	3	.	.	/	.	10848	.	.
SMILES	SF-1 act	D1 allo mod	RORa activator	M1 antagonist	Htt clearance	M1 ag	D1 PAM confirm	D1 no dopamine	Isoprot counter
CCOC(=O)c1[nH]c(C)c(C(=O)c2cc(F)ccc2F)c1C	.	5.7	.	.	?	.	8492	.	+
CCc1ccc(C2=Nn3c(nnc3-c3cccs3)SC2)cc1	.	8.81	.	.	.	.	6272	.	.
N#Cc1c(N)oc(-c2ccc3c(c2)OCO3)c1-c1ccc2c(c1)OCO2	.	4.51	.	.	/	.	26576	.	+
CN1C(=O)COc2ccc(C(=O)c3oc4ccccc4c3-c3cnc4c(c3)COc3ccccc3-4)cc21	/	/	/	/	.	/	/	/	/
Cc1nnc(SCc2ccccc2F)n1NCc1cccs1	.	.	.	.	.	.	/	/	/
CCOC(=O)c1cnn(-c2cccc(Cl)c2)c1N	.	4.6	.	.	/	.	12468	.	.
O=C(NCc1ccc2c(c1)OCO2)C1CCC(CNc2c(N3CCCC3)c(=O)c2=O)CC1 (stereo unspecified)	.	2.3	.	.	/	.	.	.	.
Cc1cccc(-c2c3c(=O)n(C)c(=O)n(C)c3cn2C(C)C)c1	.	14	.	.	.	2.8	15796	.	+
COc1cccc(OCC(O)CN2C(C)CCCC2C)c1 (stereo unspecified)	.	.	.	.	.	.	/	/	/
O=C(COC(=O)c1cc(S(=O)(=O)N2CCOCC2)cs1)c1ccccc1	.	.	.	.	.	.	/	/	/
CCSc1oc(-c2cccs2)nc1S(=O)(=O)c1ccccc1	.	14.9	.	.	/	.	18740	.	+
Cc1cc(-c2ccccc2)c(C#N)c(SCC(N)=O)n1	.	4.98	.	.	/	.	8124	.	.
O=C(CSc1nnnn1-c1ccccc1)CC(=O)Nc1ccc(Cl)cc1	.	/	.	.	/	.	/	/	/
CCOc1nc(OCC)nc(N2CCC(C)CC2)n1	.	27	.	.	/	.	26964	.	+
CCCCN(CC)C(=O)c1ccc(Cl)c(Cl)c1	.	3.77	.	.	.	.	7124	.	.
CCOc1ccc(S(=O)(=O)NCCCN2CCOCC2)c2ccccc12	.	.	.	.	/	.	/	/	/
CC(=O)Nc1ccc(C2NC(=O)c3ccccc3O2)cc1 (stereo unspecified)	.	3.1	.	.	.	.	.	.	.
O=C(O)CCCN=CC1=C(O)C(C(=O)c2ccccc2)CCC1=O (stereo unspecified)	/	/	/	/	.	/	/	/	/
CCOC(=O)c1sc(NC(=O)CN2CCCC2)c(C(=O)OCC)c1C	.	.	.	.	.	.	/	/	/
COc1ccccc1-c1nnc2n1N=C(C(C)(C)C)CS2	.	4	.	.	/	.	10640	.	.
O=C(Nc1c(C(=O)Nc2cccc3ccccc23)cnn1-c1ccccc1)c1ccco1	/	/	/	/	.	/	/	/	/
Cn1c(=O)[nH]c(=O)c2[nH]c(N(Cc3ccccc3)Cc3ccccc3)nc21	.	8.4	.	.	.	.	16252	/	+
CCN1CCCC1CNC(=O)C1c2cc(OC)c(OC)cc2C(=O)N(C)C1c1cccnc1 (stereo unspecified)	.	/	.	.	/	.	/	/	/
Cn1c(N2CCCC2)nc2c1c(=O)n(Cc1ccc(F)cc1)c(=O)n2C	.	4.5	.	.	.	.	12452	.	+
CCOC(=O)c1c(C)[nH]c(C(=O)COC(=O)c2ccc(F)c(S(=O)(=O)N3CCOCC3)c2)c1C	.	.	.	.	/	.	/	/	/
O=C(CSc1nc2ccccc2s1)NC(=O)NCc1ccco1	.	5.9	.	.	.	.	8872	.	.

High-throughput results from PubChem.
